Measurements taken from ChEMBL document CHEMBL1129493 (J Med Chem, 1996).
Converted amounts (≈) assume the structure as drawn.

Experiments:
[1] = tested on: D54 cell line; assay: Cytotoxic Activity was evaluated against D54 tumor cells; format: functional, cell-based; settings: Homo sapiens
Method in brief: (§1)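 Cytotoxicity was read by MTT dye reduction for suspension cultures or sulforhodamine B for monolayer cultures. For reversal of multidrug resistance, reserpine was added as reversing agent ([…] as printed).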

[2] = tested on: 143B; assay: Cytotoxic Activity was evaluated against 143B (TK-) tumor cells; format: functional, cell-based; settings: Homo sapiens; method in brief: as §1
[3] = tested on: P388; assay: Cytotoxic activity was evaluated against P388D1 tumor cells; format: functional, cell-based; settings: Mus musculus; method in brief: as §1
[4] = Cytotoxic activity was evaluated against Daoy tumor cells; format: functional, cell-based; settings: Homo sapiens; method in brief: as §1
[5] = tested on: U-87 MG; assay: Cytotoxic activity was evaluated against U87MG tumor cells; format: functional, cell-based, U-87MG ATCC; settings: Homo sapiens; method in brief: as §1
[6] = Relative concentration of compound (70 mg/Kg) in lung compared to concentration in plasma (160 ug/mL) at the time of tissue collection from rabbit; relative concentration; format: ADME, organism-based, Oryctolagus cuniculus; settings: read-out: Activity
[7] = tested on: A549; assay: Cytotoxic activity evaluated against A549 tumor cells; settings: Homo sapiens
[8] = tested on: NCI-H460; assay: Cytotoxic Activity was evaluated against H460 tumor cells; format: functional, cell-based; settings: Homo sapiens; method in brief: as §1
[9] = tested on: U373 MG; assay: Cytotoxic activity was evaluated against U373MG tumor cells; format: functional, cell-based, U-373MG ATCC; settings: Homo sapiens; method in brief: as §1
[10] = Relative concentration of compound (70 mg/Kg) in brain compared to concentration in plasma (160 ug/mL) at the time of tissue collection from rabbit; relative concentration; format: ADME, organism-based, Oryctolagus cuniculus; settings: read-out: Activity
[11] = tested on: Vero; assay: Cytotoxic Activity was evaluated against Vero tumor cells; format: functional, cell-based; settings: Chlorocebus sabaeus; method in brief: as §1
[12] = Cytotoxic activity was evaluated against L tumor cells; format: functional, cell-based; settings: Mus musculus; method in brief: as §1
[13] = target: T1, Dihydrofolate reductase (Candida albicans, UniProt P22906); assay: Inhibition of Dihydrofolate reductase enzyme from Candida albicans
T1 sequence (P22906 whole entry): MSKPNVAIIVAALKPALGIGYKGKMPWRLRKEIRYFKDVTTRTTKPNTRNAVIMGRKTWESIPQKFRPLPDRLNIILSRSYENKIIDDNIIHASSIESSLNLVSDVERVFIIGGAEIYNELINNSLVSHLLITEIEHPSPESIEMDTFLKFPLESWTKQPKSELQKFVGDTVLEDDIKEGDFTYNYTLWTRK

[14] = target: T2, Dihydrofolate reductase (Homo sapiens, UniProt P00374); assay: Inhibition of human recombinant Dihydrofolate reductase enzyme
T2 sequence (P00374 whole entry): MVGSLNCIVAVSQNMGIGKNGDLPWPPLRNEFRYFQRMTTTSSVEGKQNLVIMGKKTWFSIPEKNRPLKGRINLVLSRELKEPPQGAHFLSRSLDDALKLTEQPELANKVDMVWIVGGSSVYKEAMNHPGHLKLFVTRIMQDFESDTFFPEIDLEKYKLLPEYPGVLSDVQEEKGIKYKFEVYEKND

[15] = tested on: Candida albicans; assay: Minimum inhibitory concentration was evaluated against Candida albicans; format: functional
[16] = Relative concentration of compound in brain compared to concentration in plasma (9.4 ug/mL) at the time of tissue collection from mice; relative concentration; format: ADME, organism-based; settings: mouse, read-out: Other
[17] = tested on: HCT-8; assay: Activity was evaluated against HCT-8 tumor cells; format: functional, cell-based; settings: Homo sapiens; method in brief: as §1
[18] = tested on: Candida albicans; assay: Minimum inhibitory concentration evaluated against Candida albicans; format: functional

| SMILES | IC50 [1] | IC50 [2] | IC50 [3] | IC50 [4] | IC50 [5] | Kp [6] | IC50 [7] | IC50 [8] | IC50 [9] | Kp [10] | IC50 [11] | IC50 [12] | Ki [13] | Ki [14] | MIC [15] | Kp [16] | IC50 [17] | MIC [18] |
| --- | --- | --- | --- | --- | --- | --- | --- | --- | --- | --- | --- | --- | --- | --- | --- | --- | --- | --- |
| CN(Cc1cnc2nc(N)nc(N)c2n1)c1ccc(C(=O)N[C@@H](CCC(=O)O)C(=O)O)cc1 [METHOTREXATE] | 16 nM | 8.8 nM | 4.8 nM | 9 nM | 22 nM | 0.05 | 31 nM | 9.5 nM | 12 nM | 0.006 | 9.2 nM | 8.3 nM |  |  |  |  |  |  |
| COc1cc(Cn2ccc3c4c(N)nc(N)nc4ccc32)cc(OC)c1OC |  |  |  |  |  |  |  |  |  |  |  |  | 0.23 nM | 0.006 nM | 5 µg/mL (≈ 13.2 µM) |  |  |  |
| COc1cc(NCc2ccc3nc(N)nc(N)c3c2C)cc(OC)c1OC [TRIMETREXATE] | 60 nM |  | 2.7 nM | 12 nM | 11 nM |  | 5.3 nM |  | 9.6 nM |  | 16 nM | 4.7 nM | 1.9 nM |  |  | 0.1 | 1.8 nM | > 50 µg/mL |
